Measured values: publication PMC10328739 (Small (Weinheim an der Bergstrasse, Germany), 2021)

Experiments:
[1] = Screening of micelle elongation; format: physicochemical; conditions: T2 micelles
In short: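 Drug loaded into T2 micelles at polymer/drug w/w 10/0, 10/1, 10/2, 10/4 and 10/8. Particle size and size distribution followed over time by DLS. Polymer concentration (1.25–80 mg mL⁻¹), temperature (4, 25, 37 °C) and NaCl (up to ≈4%) also varied. Each formulation scored as spherical, sphere+worm mix, worm, or precipitate.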

[2] = Maximal drug solubilization in POx micelles; format: physicochemical
[3] = system: BRCA1-mutant human breast carcinoma xenograft MDA-MB-436; assay: Tumor inhibition, MDA-MB-436 xenograft; format: in vivo, athymic nude mice; conditions: 20 mg kg^−1 IV, twice a week, six injections

| Compound | mass fraction of drug that inhibited elongation [1] [%] | maximal solubilization ([2]; in T2 micelles) [mg/mL] | maximal solubilization ([2]; in T3 micelles) [mg/mL] | antitumor activity (tumor growth inhibition) [3] |
| --- | --- | --- | --- | --- |
| CC1(C)CCC(c2ccc(Cl)cc2)=C(CN2CCN(c3ccc(C(=O)NS(=O)(=O)c4ccc(N[C@H](CCN5CCOCC5)CSc5ccccc5)c(S(=O)(=O)C(F)(F)F)c4)cc3)CC2)C1 [ABT-263] | ≤ 10 | 4 | 8 |  |
| O=C(c1cc(Cc2n[nH]c(=O)c3ccccc23)ccc1F)N1CCN(C(=O)C2CC2)CC1 [Olaparib] |  |  |  | neither the blank spherical micelles nor the free olaparib (20 mg kg^−1) displayed inhibition of the tumor growth |
| CC(=O)O[C@H]1C(=O)[C@@]2(C)[C@H]([C@H](OC(=O)c3ccccc3)[C@]3(O)C[C@H](OC(=O)[C@H](O)[C@@H](NC(=O)c4ccccc4)c4ccccc4)C(C)=C1C3(C)C)[C@]1(OC(C)=O)CO[C@@H]1C[C@@H]2O [Paclitaxel] | ≤ 10 |  |  |  |
| CS(=O)(=O)c1ccc(C(=O)Nc2ccc(Cl)c(-c3ccccn3)c2)c(Cl)c1 [Vismodegib] | ≤ 10 | 4 | 8 |  |
